Measurements taken from PMC4074512 (European journal of pharmacology, 2014).
In brackets after ≈: the same amount, converted by molar mass. Where two headings read alike, the source gives them in different places.

What was measured:
[1] = ref Zhang et al., 2013, cited from earlier work
ABCB1 transporter (PGP1) = ABCB1 transporter (PGP1) (Homo sapiens, UniProt P08183); type: cell-based; settings: PGP1 overexpressing MDCKII cells, even at 200 μM
[2] = system: human ectocervical tissues; settings: three separate human ectocervical tissues; ref Zhang et al., 2013; cited from earlier work
Caco-2 monolayers = settings: pH from 5.5 to 7.4, ref Zhang et al., 2013; cited from earlier work
[3] = ref Zhang et al., 2013; cited from earlier work
[4] = Bidirectional flux of EFdA in Caco-2 cell monolayers; type: in vitro ADME; settings: human, Caco-2, pH 7.4
Method in brief: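 Caco-2 cells seeded at 2.0 × 10^5 per polycarbonate insert (1.12 cm2, 0.4 μm) and differentiated 21 days. Monolayers were washed and pre-incubated 20 min at 37°C in HBSS, then TEER was read. Donor (apical or basolateral) held 25, 100 or 400 μM compound in HBSS/25 mM HEPES pH 7.4; 2 h at 37°C with shaking, sampled 0–120 min. HPLC-UV at 260 nm. Papp = (dQ/dt)/(A×C0); efflux ratio = Papp(b-a)/Papp(a-b); n = 3.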

MDCKII monolayers = type: in vitro ADME, Canine; settings: MDCKII monolayers; for Efflux ratio after EDTA treatment compared to non-EDTA treatment groups: all test groups; for Papp (a–b) / Papp (b-a): without EDTA treatment
Method in brief: (§1)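 MDCKII cells seeded at 2.0 × 10^5 per polycarbonate insert (1.12 cm2, 0.4 μm) and grown 7 days; monolayers used only if TEER > 200 Ωcm2. Flux run in both directions per the Caco-2 protocol: HBSS/25 mM HEPES pH 7.4, 37°C, 2 h, serial sampling. Optional pretreatment: 5 μM EDTA in Ca/Mg-free HBSS, both sides, 5 min at 37°C, then washed. Compound by HPLC-UV, lucifer yellow by fluorescence (485/535 nm); n = 3.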

[5] = type: in vitro ADME, Canine; settings: dog, MDCK
Method in brief: as §1

MDCKII cells [6] = experiment: Calcein-AM uptake assay in MDCKII cells; type: cell-based, Canine; settings: MDCKII cells without PGP1 expression, calcein-AM 1 μM
[7] = system: PGP1 overexpressing MDCKII cells; experiment: In vitro cytotoxicity, MTT assay, PGP1 overexpressing MDCKII cells; type: cell-based, Canine; settings: 48 h, n = 8, mean ± SD
Method in brief: (§2)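 Parental and PGP1-overexpressing MDCKII cells seeded at 5 × 10^3 per well, incubated 24 h at 37°C/5% CO2, then exposed 48 h to serial concentrations of DMSO-dissolved compound (DMSO ≤1% v/v). MTT (5 mg/ml solution) was added for 4 h at 37°C, formazan dissolved in DMSO, absorbance read at 595 nm; IC50 derived; mean ± SD.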

MDCKII cells [8] = experiment: In vitro cytotoxicity, MTT assay, MDCKII cells; type: cell-based, Canine; settings: 48 h, n = 8, mean ± SD
Method in brief: as §2

ABCB1 transporter (PGP1), sequence (P08183 whole entry): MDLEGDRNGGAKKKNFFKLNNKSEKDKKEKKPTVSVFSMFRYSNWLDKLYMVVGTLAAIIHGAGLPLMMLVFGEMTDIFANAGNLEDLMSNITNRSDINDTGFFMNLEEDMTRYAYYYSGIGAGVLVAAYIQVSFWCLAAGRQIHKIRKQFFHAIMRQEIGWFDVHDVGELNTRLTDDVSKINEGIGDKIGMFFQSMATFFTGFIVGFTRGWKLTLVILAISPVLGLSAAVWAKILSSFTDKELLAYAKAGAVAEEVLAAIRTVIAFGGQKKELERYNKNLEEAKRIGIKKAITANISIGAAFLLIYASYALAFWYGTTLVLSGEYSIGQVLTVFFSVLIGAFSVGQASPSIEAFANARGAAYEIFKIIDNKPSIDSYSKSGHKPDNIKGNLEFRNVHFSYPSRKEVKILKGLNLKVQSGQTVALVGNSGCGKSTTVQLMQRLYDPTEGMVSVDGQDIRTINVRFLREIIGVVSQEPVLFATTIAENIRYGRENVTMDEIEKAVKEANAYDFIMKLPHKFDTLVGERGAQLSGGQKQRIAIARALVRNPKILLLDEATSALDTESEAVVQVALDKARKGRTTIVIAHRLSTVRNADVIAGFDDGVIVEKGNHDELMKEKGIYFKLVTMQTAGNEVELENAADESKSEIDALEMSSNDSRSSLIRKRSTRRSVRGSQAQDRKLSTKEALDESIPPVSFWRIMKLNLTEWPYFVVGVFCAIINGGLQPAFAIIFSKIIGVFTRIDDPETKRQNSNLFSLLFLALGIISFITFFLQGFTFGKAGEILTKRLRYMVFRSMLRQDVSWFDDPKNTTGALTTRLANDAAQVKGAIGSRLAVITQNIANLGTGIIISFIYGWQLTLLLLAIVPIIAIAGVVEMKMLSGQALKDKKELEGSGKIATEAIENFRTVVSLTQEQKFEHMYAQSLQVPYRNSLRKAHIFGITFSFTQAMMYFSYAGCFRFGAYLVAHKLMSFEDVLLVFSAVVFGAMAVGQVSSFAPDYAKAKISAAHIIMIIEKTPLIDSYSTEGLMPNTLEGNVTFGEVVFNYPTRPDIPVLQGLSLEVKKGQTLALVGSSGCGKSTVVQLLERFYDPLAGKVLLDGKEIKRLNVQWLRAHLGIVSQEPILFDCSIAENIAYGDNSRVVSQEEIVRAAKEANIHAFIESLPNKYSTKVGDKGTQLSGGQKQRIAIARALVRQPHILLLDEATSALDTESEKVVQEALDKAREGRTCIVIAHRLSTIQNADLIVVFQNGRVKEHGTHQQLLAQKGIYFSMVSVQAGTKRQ

C#C[C@]1(CO)O[C@@H](n2cnc3c(N)nc(F)nc32)C[C@@H]1O [EFdA, 4′-ethynyl-2-fluoro-2′-deoxyadenosine]
Change in solubility ([1]; pH from 6 to 9): no obvious change | Solubility in water [1]: 1000 µg/mL (≈ 3.41 mM) | PGP1 inhibitory effect (ABCB1 transporter (PGP1)): lack of observed PGP1 inhibitory effect | Papp [2]: < 1 ×10⁻⁶ cm/s | pH dependence of transport (Caco-2 monolayers): independent of pH | Log Po/w [3]: −1.2 | efflux ratio at 2 h [4]: > 2 | efflux ratio at 2 h, 100 μM [4]: 5.7 | efflux ratio at 2 h, 400 μM [4]: 2.5 | Efflux ratio after EDTA treatment compared to non-EDTA treatment groups (MDCKII monolayers): higher | Papp A→B [5]: < 1 ×10⁻⁶ cm/s | efflux ratio [5]: ~1

C=C[C@H]1C[N@@]2CC[C@H]1C[C@@H]2[C@@H](O)c1ccnc2ccc(OC)cc12 [Quinidine]
PGP1 inhibitory response (calcein fluorescence) (MDCKII cells [6]): no obvious PGP1 inhibitory response

Ivermectin
IC50 [7]: 12.2 ± 0.87 µM | IC50 (MDCKII cells [8]): 20 ± 2.91 µM | PGP1 inhibitory response (calcein fluorescence) (MDCKII cells [6]): no obvious PGP1 inhibitory response

Lucifer yellow [LY]
Efflux ratio after EDTA treatment compared to non-EDTA treatment groups (MDCKII monolayers): higher | Papp (a–b) (MDCKII monolayers; 25 μM): 3.76 ± 0.12 × 10^−7cm/s | Papp (b-a) (MDCKII monolayers; 25 μM): 4.14 ± 0.40 × 10^−7cm/s | Papp (a–b) (MDCKII monolayers; 100 μM): 1.70 ± 0.06 × 10^−7cm/s | Papp (b-a) (MDCKII monolayers; 100 μM): 2.05 ± 0.12 × 10^−7cm/s | Papp (a–b) (MDCKII monolayers; 400 μM): 1.77 ± 0.31 × 10^−7cm/s | Papp (b-a) (MDCKII monolayers; 400 μM): 2.07 ± 0.46 × 10^−7cm/s
